The record followed here is ChEMBL document CHEMBL4680106, “Rational Design of Dimeric Lysine N-Alkylamides as Potent and Broad-Spectrum Antibacterial Agents” (J Med Chem, 2018).

Data set [1] concerns Staphylococcus epidermidis. Briefly: Antimicrobial activity against methicillin-resistant Staphylococcus epidermidis RP62A assessed as inhibition of bacterial growth by broth microdilution method. Format: functional. In short, it runs like this:
(§1)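 Broth microdilution following a previously reported procedure. MIC was taken as the lowest concentration with no turbidity, meaning complete growth inhibition over the incubation period.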

The subject of another data set is Pseudomonas aeruginosa. The experiment in a line: Antimicrobial activity against Pseudomonas aeruginosa ATCC 27853 assessed as inhibition of bacterial growth by broth microdilution method. Format: functional. A general note: Broth dilution looks for growth in wells or tubes with falling amounts of substance.
The subject of data set [2] is Escherichia coli. The experiment in a line: Antimicrobial activity against Escherichia coli ATCC 25922 assessed as inhibition of bacterial growth by broth microdilution method. Format: functional.
A further data set concerns Enterococcus faecalis. Briefly: Antimicrobial activity against vancomycin-resistant Enterococcus faecalis assessed as inhibition of bacterial growth by broth microdilution method. Format: functional. The procedure, abridged:
as §1

For data set [3], the system named is Staphylococcus aureus. The experiment in a line: Antimicrobial activity against methicillin-resistant Staphylococcus aureus ATCC 33591 assessed as inhibition of bacterial growth by broth microdilution method. Format: functional. In short, it runs like this:
as §1

Data set [4] in a line: Induction of hemolysis in human RBC incubated for 1 hr. Format: cell-based, Erythrocyte. To be noted: human red blood cells (erythrocytes). The procedure, abridged: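 Human RBCs pelleted at 3000 rpm for 10 min and made 5% v/v in 1x PBS, mixed 1:1 with compound at several concentrations, 37 °C for 1 h. Spun at 3500 rpm for 10 min; diluted supernatant read at 540 nm. Hemolysis % referenced to 2% Triton X-100 (100%) and PBS (0%). Three repeats, duplicates each.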

Data set [5] concerns Staphylococcus aureus. Briefly: Bactericidal activity against methicillin-resistant Staphylococcus aureus ATCC 33591 assessed as bacterial killing by measuring reduction in bacterial colony count at 64 times MIC incubated for 2 hrs by time-kill kinetics method. Format: functional, organism-based. In short, it runs like this: (§2)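 MRSA were grown in tryptic soy broth to 10^6 CFU/mL and exposed to compound at multiples of MIC, sampled for up to 2 h. Aliquots were diluted 10^2–10^4-fold and plated on TSB agar, incubated 24 h at 37 °C, and colonies counted. Run three times.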

For data set [6], the system named is Staphylococcus aureus. The experiment in a line: Antimicrobial activity against methicillin-resistant Staphylococcus aureus ATCC 33591 grown under presence of test compound at 1/2 MIC assessed as inhibition of bacterial growth measured after 14 passages by broth microdilution method relative to wild type. Format: functional. In short, it runs like this:
(§3)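 Initial MIC by the standard broth microdilution procedure. Bacteria from the 1/2 MIC wells were made into a suspension of about 10^6 CFU/mL, incubated with compound at 37 °C for 24 h, and the MIC was measured again. This was repeated daily for 14 passages.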

Data set [7] deals with Escherichia coli. Briefly: Inhibition of biofilm formation in Escherichia coli ATCC 25922 at 3 ug/ml incubated overnight by crystal violet staining based method. Format: functional. The procedure, abridged: (§4)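 Overnight-grown (12 h) bacteria diluted 1:100 into 10% MHII broth and incubated with compound overnight at 37 °C. OD600 recorded, then biomass by crystal violet, expressed as CV OD/growth OD and normalized to untreated control. Triplicate, mean ± STDEV.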

In data set [8] the test system is Cell membrane. The experiment in a line: Induction of cell membrane integrity loss in methicillin-resistant Staphylococcus aureus ATCC 33591 at 5 ug/ml incubated for 2 hrs by TEM analysis. Conditions: dose 5.0 µg/ml.
The subject of data set [9] is Escherichia coli. The experiment in a line: Inhibition of biofilm formation in Escherichia coli ATCC 25922 at 1.5 ug/ml incubated overnight by crystal violet staining based method. Format: functional. In short, it runs like this:
as §4

Data set [10] deals with Staphylococcus aureus. Briefly: Bactericidal activity against methicillin-resistant Staphylococcus aureus ATCC 33591 assessed as bacterial killing at 6.25 to 12.5 ug/ml incubated for 2 hrs by time-kill kinetics method. Format: functional, organism-based. Conditions: dose 6.25-12.5 µg/ml. In short, it runs like this:
as §2

The subject of data set [11] is Escherichia coli. Briefly: Antimicrobial activity against Escherichia coli ATCC 25922 grown under presence of test compound at 1/2 MIC assessed as inhibition of bacterial growth measured after 14 passages by broth microdilution method relative to wild type. Format: functional, organism-based. In short, it runs like this: as §3
Data set [12] relates to Cell membrane. The experiment in a line: Induction of membrane depolarization in methicillin-resistant Staphylococcus aureus ATCC 33591 assessed as induction of membrane potential loss at 5 ug/ml incubated for 30 mins by DiSC3(5) dye based bacterial membrane depolarization assay. Conditions: dose 5.0 µg/ml. In short, it runs like this: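 Mid-log MRSA were washed and resuspended at 10^8 CFU/mL in a 1:1:1 mix of 5 mM glucose, 5 mM HEPES and 100 mM KCl, with 2 µM DiSC3(5). Fluorescence (ex 622/em 670 nm) was read at room temperature until it reached its minimum after about 20 min. Compound was then added and the fluorescence rise recorded. Untreated negative control. Three runs in duplicate.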

For data set [13], the system named is Cell membrane. Briefly: Induction of cell membrane disruption in methicillin-resistant Staphylococcus aureus ATCC 33591 at 2 times MIC incubated for 2 hrs by DAPI and PI staining based optical microscopy. The procedure, abridged: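 Bacteria at about 2 × 10^6 cells were treated at 2 × MIC for 2 h, then centrifuged and washed in PBS. They were stained with PI (5 µg/mL) and then DAPI (10 µg/mL), each for 15 min in the dark at 0 °C. Imaged by oil-immersion light microscopy at 100×. Untreated controls were processed identically. Three runs in duplicate.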

The subject of data set [14] is Cell membrane. The experiment in a line: Induction of cell membrane disruption in Escherichia coli ATCC 25922 at 2 times MIC incubated for 2 hrs by DAPI and PI staining based optical microscopy. In short, it runs like this:
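Cells grown to ~2 × 10^6 cells, exposed 2 h, pelleted at 3000g for 15 min and PBS-washed. Stained with PI (5 µg/mL) then DAPI (10 µg/mL in water), each 15 min in the dark at 0 °C, then PBS-washed. Untreated controls handled identically. Imaged by 100x oil-immersion light microscopy; three repeats, duplicates each.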

Data set [15] relates to Staphylococcus aureus. The experiment in a line: Bactericidal activity against methicillin-resistant Staphylococcus aureus ATCC 33591 assessed as bacterial killing by measuring reduction in bacterial colony count at 16 to 32 x MIC measured within 10 mins by time-kill kinetics method. To be noted: dose 16-32 x MIC; time min <=10.

In brackets after ≈: the same amount, converted by molar mass. Activity calls are given as the source filed them. The rule behind the calls is not given here.

What is called MIC is the lowest concentration that inhibits growth of the organism. As to `CCCCCCCNC(=O)[C@H](CCCCN)NC(=O)c1ccc(C(=O)N[C@@H](CCCCN)C(=O)NCCCCCCC)cc1`, the MIC result (in [1]; in the data set with Pseudomonas aeruginosa; in the data set on Enterococcus faecalis; in the data set with Staphylococcus aureus [3]) was “inactive” in each case. The MIC in the data set on Escherichia coli [2] worked out at 6 µg/mL (≈ 9.73 µM).

In the case of `CCCCCCNC(=O)[C@H](CCCCN)NC(=O)c1ccc(C(=O)N[C@@H](CCCCN)C(=O)NCCCCCC)cc1`, the MIC result (in [1]; in the data set with Pseudomonas aeruginosa; in the data set with Escherichia coli [2]; in the data set with Enterococcus faecalis; in the data set on Staphylococcus aureus [3]) was “inactive” each time.

On to `CCCCCCCCCCCCCNC(=O)[C@H](CCCCN)NC(=O)c1ccc(C(=O)N[C@@H](CCCCN)C(=O)NCCCCCCCCCCCCC)cc1`, for which the MIC (in [1]; with Staphylococcus aureus [3]) was 6 µg/mL (≈ 7.64 µM) throughout. Besides, the MIC result in the data set with Pseudomonas aeruginosa, with Escherichia coli [2] and with Enterococcus faecalis was “inactive” each time.

Broadly, the HC50 is the concentration giving 50% haemolysis. For `NCCCC[C@H](NC(=O)c1ccc(C(=O)N[C@@H](CCCCN)C(=O)NCc2ccc(-c3ccccc3)cc2)cc1)C(=O)NCc1ccc(-c2ccccc2)cc1`, the MIC in [1] turned out to be 6 µg/mL (≈ 7.97 µM); in the data set on Pseudomonas aeruginosa, 12 µg/mL (≈ 15.9 µM); in the data set on Escherichia coli [2], 3 µg/mL (≈ 3.98 µM); with Staphylococcus aureus [3], 3 µg/mL (≈ 3.98 µM). Besides, the MIC entry with Enterococcus faecalis was “inactive”. The molecule also returned a 50% haemolytic concentration (HC50) at 1 h in data set [4] above 250 µg/mL.

Regarding `CCn1cc(C(=O)O)c(=O)c2cc(F)c(N3CCNCC3)cc21` [NORFLOXACIN], in the data set on Staphylococcus aureus [5], the result was inactive. In the data set with Staphylococcus aureus [6], the Ratio is given as above 80.

With `CCCCCCCCNC(=O)[C@H](CCCCN)NC(=O)c1ccc(C(=O)N[C@@H](CCCCN)C(=O)NCCCCCCCC)cc1`, the minimum inhibitory concentration (MIC) is 3 µg/mL (≈ 4.65 µM) in [1], 3 µg/mL (≈ 4.65 µM) with Pseudomonas aeruginosa, 0.75 µg/mL (≈ 1.16 µM) in the data set with Escherichia coli [2] and 1.5 µg/mL (≈ 2.33 µM) with Staphylococcus aureus [3]. Moreover, the MIC result in the data set on Enterococcus faecalis is “inactive”. Besides, in data set [4], the HC50 at 1 h is above 250 µg/mL.

As for `CCCCCCCCCCNC(=O)[C@H](CCCCN)NC(=O)c1ccc(C(=O)N[C@@H](CCCCN)C(=O)NCCCCCCCCCC)cc1`, the minimum inhibitory concentration (MIC) in [1] was found to be 6 µg/mL (≈ 8.56 µM); in the data set on Escherichia coli [2] it was 3 µg/mL (≈ 4.28 µM); in the data set on Enterococcus faecalis, 3 µg/mL (≈ 4.28 µM); in the data set on Staphylococcus aureus [3] it was 1.5 µg/mL (≈ 2.14 µM). For the same molecule, in the data set on Pseudomonas aeruginosa, the MIC entry is “inactive”. Also, the HC50 at 1 h in data set [4] amounted to 250 µg/mL.

A word on the inhibition: it is the share of the control response that was lost under treatment. A lower inhibition goes with a weak effect. Take `CCCCCCCCCNC(=O)[C@H](CCCCN)NC(=O)c1ccc(C(=O)N[C@@H](CCCCN)C(=O)NCCCCCCCCC)cc1`: at 3 µg/mL the inhibition in the data set with Escherichia coli [7] was 70%. Moreover, the MIC in [1] was 1.5 µg/mL (≈ 2.23 µM); in the data set with Pseudomonas aeruginosa, 3 µg/mL (≈ 4.46 µM); in the data set with Escherichia coli [2], 0.75 µg/mL (≈ 1.11 µM); with Enterococcus faecalis, 3 µg/mL (≈ 4.46 µM); in the data set with Staphylococcus aureus [3], 0.75 µg/mL (≈ 1.11 µM). In addition, the result with Cell membrane [8], in the data set with Escherichia coli [11], with Staphylococcus aureus [6], in the data set on Cell membrane [12], with Cell membrane [13] and with Cell membrane [14] was Active. Moreover, in the data set on Escherichia coli [9], the inhibition at 1.5 µg/mL is 50%. In addition, the outcome in the data set with Staphylococcus aureus [10] was inactive. Besides, in the data set on Staphylococcus aureus [15], the Activity amounted to 3.74 log10CFU/ml. In data set [4], this molecule yielded a 50% haemolytic concentration (HC50) at 1 h of 180 µg/mL.

For the molecule `CCCCCCCCCCCCNC(=O)[C@H](CCCCN)NC(=O)c1ccc(C(=O)N[C@@H](CCCCN)C(=O)NCCCCCCCCCCCC)cc1`, the MIC was 6 µg/mL (≈ 7.92 µM) in [1], 12 µg/mL (≈ 15.8 µM) with Pseudomonas aeruginosa, 3 µg/mL (≈ 3.96 µM) in the data set with Escherichia coli [2] and 3 µg/mL (≈ 3.96 µM) in the data set on Staphylococcus aureus [3]. Besides, the MIC result in the data set on Enterococcus faecalis was “inactive”. In [4], this molecule came in with a 50% haemolytic concentration (HC50) at 1 h above 250 µg/mL.

As for `CCCCCCCCCCCCCCNC(=O)[C@H](CCCCN)NC(=O)c1ccc(C(=O)N[C@@H](CCCCN)C(=O)NCCCCCCCCCCCCCC)cc1`, the MIC entry (in data set [1]; in the data set on Pseudomonas aeruginosa; in the data set on Escherichia coli [2]; with Enterococcus faecalis; with Staphylococcus aureus [3]) was “inactive” each time.
